From ChEMBL document CHEMBL3414528, “Novel naftopidil-related derivatives and their biological effects as alpha1-adrenoceptors antagonists and antiproliferative agents” (Eur J Med Chem, 2015) come the findings set out here.

The species named for assay [1] is Rattus norvegicus. In words: Selectivity ratio for Sprague-Dawley rat thoracic aorta adrenergic alpha-1D receptor to Sprague-Dawley rat spleen adrenergic alpha-1B receptor. The class given is tissue-based.
The species named for assay [2] is Rattus norvegicus. In words: Selectivity ratio for Sprague-Dawley rat thoracic aorta adrenergic alpha-1D receptor to Sprague-Dawley rat prostatic vas deferens adrenergic alpha-1A receptor.
Assay [3] concerns the target T1, Alpha-1B adrenergic receptor (Rattus norvegicus, UniProt P15823).
T1 sequence (P15823 whole entry): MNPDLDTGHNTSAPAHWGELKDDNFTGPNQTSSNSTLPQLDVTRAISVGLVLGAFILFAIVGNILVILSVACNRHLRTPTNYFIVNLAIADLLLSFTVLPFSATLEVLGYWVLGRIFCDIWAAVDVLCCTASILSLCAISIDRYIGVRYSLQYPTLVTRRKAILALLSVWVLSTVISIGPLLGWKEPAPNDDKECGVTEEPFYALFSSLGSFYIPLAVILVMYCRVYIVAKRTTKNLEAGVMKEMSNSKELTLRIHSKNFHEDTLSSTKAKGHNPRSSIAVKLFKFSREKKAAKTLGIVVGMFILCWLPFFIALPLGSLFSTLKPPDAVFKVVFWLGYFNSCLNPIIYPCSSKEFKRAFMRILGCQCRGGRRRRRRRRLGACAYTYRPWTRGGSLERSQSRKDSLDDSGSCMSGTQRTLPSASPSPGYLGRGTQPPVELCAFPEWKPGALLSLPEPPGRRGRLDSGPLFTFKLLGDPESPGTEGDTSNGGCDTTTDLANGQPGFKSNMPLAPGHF
In words: Antagonist activity at Sprague-Dawley rat spleen adrenergic alpha-1B receptor after 20 mins. The conditions noted are these: read-out: pA2 (converted). A digest of the protocol: (§1)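 Isolated rat tissues (prostatic vas deferens, spleen, thoracic aorta) contracted with cumulative norepinephrine; concentration-response curves recorded in presence of increasing antagonist concentrations, antagonism read as rightward curve shift. Mean ± SEM of five to eight separate experiments.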

Assay [4] is filed under the species Rattus norvegicus. In words: Selectivity ratio for Sprague-Dawley rat prostatic vas deferens adrenergic alpha-1A receptor to Sprague-Dawley rat spleen adrenergic alpha-1B receptor.
In assay [5] the target is T2, Alpha-1A adrenergic receptor (Rattus norvegicus, UniProt P43140).
T2 sequence (P43140 whole entry): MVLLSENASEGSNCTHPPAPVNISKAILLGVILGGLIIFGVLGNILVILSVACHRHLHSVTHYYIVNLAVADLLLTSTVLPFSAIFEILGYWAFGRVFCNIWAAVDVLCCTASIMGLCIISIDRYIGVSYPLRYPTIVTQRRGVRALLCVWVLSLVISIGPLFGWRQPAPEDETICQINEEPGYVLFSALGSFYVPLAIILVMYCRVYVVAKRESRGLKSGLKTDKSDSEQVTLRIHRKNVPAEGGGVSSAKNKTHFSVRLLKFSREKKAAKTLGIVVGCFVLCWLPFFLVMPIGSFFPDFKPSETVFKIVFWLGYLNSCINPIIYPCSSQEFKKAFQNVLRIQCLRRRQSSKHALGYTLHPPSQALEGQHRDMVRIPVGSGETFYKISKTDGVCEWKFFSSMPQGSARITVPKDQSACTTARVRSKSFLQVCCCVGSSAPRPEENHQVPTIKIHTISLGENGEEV
Nature of the assay: Antagonist activity at Sprague-Dawley rat prostatic vas deferens adrenergic alpha-1A receptor after 20 mins. The settings on record: read-out: pA2 (converted). A digest of the protocol: as §1

In assay [6] the target is T3, Alpha-1D adrenergic receptor (Rattus norvegicus, UniProt P23944).
T3 sequence (P23944 whole entry): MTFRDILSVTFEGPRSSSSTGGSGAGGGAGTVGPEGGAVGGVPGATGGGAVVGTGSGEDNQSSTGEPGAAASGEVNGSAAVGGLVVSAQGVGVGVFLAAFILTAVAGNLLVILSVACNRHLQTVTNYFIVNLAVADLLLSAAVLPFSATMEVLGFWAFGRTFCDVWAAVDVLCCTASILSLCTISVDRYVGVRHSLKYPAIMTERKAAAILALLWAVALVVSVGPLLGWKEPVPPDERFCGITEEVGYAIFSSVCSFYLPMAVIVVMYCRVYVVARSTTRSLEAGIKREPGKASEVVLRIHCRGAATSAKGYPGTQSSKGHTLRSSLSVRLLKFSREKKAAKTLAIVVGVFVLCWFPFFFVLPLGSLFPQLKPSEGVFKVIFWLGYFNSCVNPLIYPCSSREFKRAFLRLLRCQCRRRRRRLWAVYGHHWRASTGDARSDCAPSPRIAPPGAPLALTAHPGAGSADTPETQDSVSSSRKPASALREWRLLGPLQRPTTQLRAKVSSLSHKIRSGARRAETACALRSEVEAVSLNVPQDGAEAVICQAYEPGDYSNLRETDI
In words: Antagonist activity at Sprague-Dawley rat thoracic aorta adrenergic alpha-1D receptor after 20 mins. The conditions noted are these: read-out: pA2 (converted). An outline of the steps: as §1

Assay [7] has as its system DU-145. Nature of the assay: Cytotoxicity against human DU145 cells after 48 hrs by WST-8 assay. The class given is functional, cell-based. The conditions noted are these: DU-145, 48 h. On the technique in general: Formazan colour is commonly taken as a measure of viable cells.
A short description of assay [8]: Cytotoxicity against human PC3 cells after 48 hrs by WST-8 assay. It counts as functional, cell-based. The settings on record: PC-3, 48 h.
The subject of another assay is LNCaP. Nature of the assay: Cytotoxicity against human LNCAP cells after 48 hrs by WST-8 assay. It counts as functional, cell-based.
For assay [9], the system named is DU-145. Nature of the assay: Cytotoxicity against human DU145 cells. The class given is functional, cell-based.
Assay [10] in a line: Cytotoxicity against human PC3 cells. The conditions noted are these: PC-3. The class given is functional, cell-based.

The IC50 is the midpoint of a concentration-inhibition curve. Low values mean greater potency, high ones weaker potency.

`COc1ccccc1N1CCN(CCCNC(=O)c2ccc3[nH]ccc3c2)CC1`: the Ratio in the assay listed under Rattus norvegicus [1] was 10.5; in the assay listed under Rattus norvegicus [2], 2.2; in the assay filed under Rattus norvegicus [4], 4.7. The values for the Kb in assay [3], in assay [5] and in assay [6] were 0.123 µM, 0.0263 µM and 0.0117 µM, respectively.

With `COc1ccccc1N1CCN(CCCNC(=O)CCCc2c[nH]c3ccccc23)CC1`, the values for the Ratio in the assay listed under Rattus norvegicus [1], in the assay filed under Rattus norvegicus [2] and in the assay filed under Rattus norvegicus [4] were 18.6, 2.5 and 7.6, respectively. For the same compound, the IC50 in the assay with DU-145 [7] is over 100 µM; in assay [8] it was over 100 µM; in the assay on LNCaP it was 52.3 µM. Moreover, the values for the Kb in [3], in [5] and in assay [6] were 0.0955 µM, 0.0126 µM and 0.00513 µM, respectively.

As to `COc1ccccc1N1CCN(CC(O)COc2cccc3ccccc23)CC1` (stereo not drawn) [NAFTOPIDIL], the values for the Ratio in the assay filed under Rattus norvegicus [1], in the assay listed under Rattus norvegicus [2] and in the assay listed under Rattus norvegicus [4] were 15.1, 2.8 and 5.4, respectively. For the same compound, the IC50 was over 50 µM in the assay with DU-145 [7]; over 50 µM in [8]; 22.2 µM in the assay with DU-145 [9]; over 50 µM with LNCaP; 33.2 µM in assay [10]. The values for the Kb in [3], in assay [5] and in assay [6] were 0.178 µM, 0.0331 µM and 0.0117 µM, respectively.

Consider `COc1ccccc1N1CCN(CCCNC(=O)c2cc3cccc([N+](=O)[O-])c3[nH]2)CC1`, for which the Ratio in the assay listed under Rattus norvegicus [1] stood at 22.9; in the assay filed under Rattus norvegicus [2] it was 2.1; in the assay filed under Rattus norvegicus [4], 11. The Kb in assay [3] was 0.646 µM; in assay [5], 0.0589 µM; in assay [6] it was 0.0282 µM.

`COc1ccccc1N1CCN(CCCNC(=O)c2cc3cc(O)ccc3[nH]2)CC1`: the results for the Ratio in the assay listed under Rattus norvegicus [1], in the assay filed under Rattus norvegicus [2] and in the assay listed under Rattus norvegicus [4] were 5.6, 2 and 2.8, respectively. For the same compound, the Kb in assay [3] is 0.155 µM; in [5], 0.055 µM; in assay [6], 0.0269 µM.

With `COc1ccccc1N1CCN(CCCNC(=O)c2cc3cc(Cl)ccc3[nH]2)CC1`, the values for the Ratio in the assay listed under Rattus norvegicus [1], in the assay listed under Rattus norvegicus [2] and in the assay filed under Rattus norvegicus [4] were 13.2, 2.5 and 5.4, respectively. In addition, the IC50 in the assay on DU-145 [7] came out at 47 µM; in assay [8], 36.9 µM; in the assay with LNCaP it was 28.4 µM. For the same compound, the Kb was 0.257 µM in [3], 0.0479 µM in assay [5] and 0.0195 µM in assay [6].

In the case of `COc1ccccc1N1CCN(CCCNC(=O)c2cc3ccc(Br)cc3[nH]2)CC1`, the figures for the Ratio in the assay listed under Rattus norvegicus [1], in the assay filed under Rattus norvegicus [2] and in the assay filed under Rattus norvegicus [4] were 13.8, 4.6 and 3, respectively. Further, the results for the IC50 (in the assay with DU-145 [7]; in assay [8]; with LNCaP) were 39.3 µM, 31.2 µM and 26.7 µM, respectively. Moreover, the results for the Kb in assay [3], in [5] and in assay [6] were 0.209 µM, 0.0692 µM and 0.0151 µM, respectively.

As for `COc1ccccc1N1CCN(CCCNC(=O)CCc2c[nH]c3ccccc23)CC1`, the Ratio in the assay filed under Rattus norvegicus [1] stood at 6.3; in the assay listed under Rattus norvegicus [2], 5.6; in the assay listed under Rattus norvegicus [4], 1.1. Besides, the Kb in assay [3] was 0.219 µM; in assay [5], 0.195 µM; in [6] it was 0.0347 µM.

In turn, `COc1cc2nc(N3CCN(C(=O)C4COc5ccccc5O4)CC3)nc(N)c2cc1OC` (stereo not drawn) [DOXAZOSIN] showed an IC50 in [8] of over 50 µM.

For `COc1cc2nc(N3CCN(C(=O)C4CCCO4)CC3)nc(N)c2cc1OC` (stereo not drawn) [TERAZOSIN], the Kb in assay [3] was 0.00257 µM; in [6] it was 0.00148 µM.

Consider `COc1ccccc1N1CCN(CCCNC(=O)c2cn(C)c3ccccc23)CC1`, for which the Ratio is 30.2 in the assay listed under Rattus norvegicus [1], 9.6 in the assay filed under Rattus norvegicus [2] and 3.2 in the assay filed under Rattus norvegicus [4]. The Kb was 0.166 µM in assay [3], 0.0525 µM in assay [5] and 0.0055 µM in assay [6].

For the compound `COc1ccc2[nH]c(C(=O)NCCCN3CCN(c4ccccc4OC)CC3)cc2c1`, the Ratio was 24.5 in the assay listed under Rattus norvegicus [1], 1.3 in the assay filed under Rattus norvegicus [2] and 18.6 in the assay filed under Rattus norvegicus [4]. Also, the Kb in [3] is 1.45 µM; in assay [5], 0.0776 µM; in assay [6] it was 0.0589 µM.

For the compound `COc1ccccc1N1CCN(CCCNC(=O)Cc2c[nH]c3ccccc23)CC1`, the figures for the Ratio in the assay filed under Rattus norvegicus [1], in the assay filed under Rattus norvegicus [2] and in the assay filed under Rattus norvegicus [4] were 97.7, 1.5 and 64.6, respectively. For the same compound, the Kb was 0.513 µM in assay [3], 0.00794 µM in assay [5] and 0.00525 µM in [6].
